Columns and labels:
A549 [1] = experiment: Cytotoxicity against human A549 cells overexpressing ACE2 and TMPRSS2 incubated for 48 hrs by MTS assay; format: functional
How it was run: (§1)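 A549 AT host cells were used for viability read-out. More than 95% viability at 50 μM was classed as nontoxic. CC50 values came from at least duplicate determinations and were averaged.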

A549 [2] = experiment: Cytotoxicity against human A549 cells overexpressing ACE2 and TMPRSS2 assessed as cell viability at 50 uM incubated for 48 hrs by MTS assay; format: functional; conditions: read-out: Activity; how it was run: as §1
[3] = Metabolic stability in human liver S9 fraction assessed as half life at 1 micromol/L in presence of UDPGA measured upto 24 hrs by LC-MS/MS analysis; format: ADME, subcellular; conditions: s9, 24 h, 1 µM, dose 1 µmol/L
[4] = Metabolic stability in human liver S9 fraction assessed as half life at 1 micromol/L in presence of NADPH measured upto 24 hrs by LC-MS/MS analysis; format: ADME, subcellular; conditions: s9, 24 h, 1 µM, dose 1 µmol/L
[5] = Metabolic stability in human plasma at 1 micromol/L measured upto 24 hrs by LC-MS/MS analysis; format: ADME, cell-free; conditions: dose 1 µmol/L
How it was run: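 Compound was incubated in human plasma, and percentage remaining was followed over the incubation. Data are mean ± SD.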

[6] = biological target: Replicase polyprotein 1ab (Severe acute respiratory syndrome coronavirus 2) (UniProt P0DTD1); experiment: Stabilization of SARS-CoV-2 NSP14 expressed in Escherichia coli BL21(DE3) assessed as change in melting temperature at 200 uM incubated for 4 mins by SYPRO orange dye based thermal shift assay
[7] = Metabolic stability in CD-1 mouse plasma at 1 micromol/L measured upto 24 hrs by LC-MS/MS analysis; format: ADME, cell-free; conditions: dose 1 µmol/L
[8] = Metabolic stability in CD-1 mouse liver S9 fraction assessed as half life at 1 micromol/L in presence of NADPH measured upto 24 hrs by LC-MS/MS analysis; format: ADME, subcellular; conditions: s9, 24 h, 1 µM, dose 1 µmol/L
[9] = Metabolic stability in CD-1 mouse liver S9 fraction assessed as half life at 1 micromol/L in presence of UDPGA measured upto 24 hrs by LC-MS/MS analysis; format: ADME, subcellular; conditions: s9, 24 h, 1 µM, dose 1 µmol/L

Structure (SMILES): CC(C)C(=O)O[C@@H]1[C@H](OC(=O)C(C)C)[C@@H](CNS(=O)(=O)c2ccc3ccccc3c2)O[C@H]1n1cnc2c(N)ncnc21
- CC50 (A549 [1]): > 100 µM

Structure (SMILES): CCC(CC)COC(=O)[C@H](C)N[P@](=O)(OC[C@H]1O[C@@](C#N)(c2ccc3c(N)ncnn23)[C@H](O)[C@@H]1O)Oc1ccccc1
- CC50 (A549 [1]): 43 µM

Structure (SMILES): Nc1ncnc2c1ncn2[C@@H]1O[C@H](CNS(=O)(=O)c2ccc3cccnc3c2)[C@@H](O)[C@H]1O
- viability at 50 µM (A549 [2]): > 95%

Structure (SMILES): CC(=O)O[C@@H]1[C@H](OC(C)=O)[C@@H](CNS(=O)(=O)c2ccc3ccccc3c2)O[C@H]1n1cnc2c(N)ncnc21
- CC50 (A549 [1]): > 100 µM

Structure (SMILES): Nc1ncnn2c([C@@H]3O[C@H](CNS(=O)(=O)c4ccc5ccccc5c4)[C@@H](O)[C@H]3O)ccc12
- t1/2 [3]: > 0.75 h
- t1/2 [4]: 14 h
- t1/2 at 24 h, 1 µM [5]: > 24 h
- CC50 (A549 [1]): > 100 µM
- ΔTm [6]: > 8 °C
- t1/2 at 24 h, 1 µM [7]: > 24 h
- t1/2 [8]: 0.482 h
- t1/2 [9]: > 0.75 h

Structure (SMILES): Nc1ncnc2c1ncn2[C@@H]1O[C@H](CNS(=O)(=O)c2ccc3ccccc3c2)[C@@H](O)[C@H]1O
- t1/2 [3]: > 0.75 h
- t1/2 [4]: 11.2 h
- t1/2 at 24 h, 1 µM [5]: > 24 h
- ΔTm [6]: > 8 °C
- t1/2 at 24 h, 1 µM [7]: > 24 h
- t1/2 [8]: 4.55 h
- t1/2 [9]: > 0.75 h
- viability at 50 µM (A549 [2]): > 95%

Structure (SMILES): CC(=O)Nc1ncnc2c1ncn2[C@@H]1O[C@H](CNS(=O)(=O)c2ccc3ccccc3c2)[C@@H](O)[C@H]1O
- CC50 (A549 [1]): > 100 µM
- ΔTm [6]: > 8 °C

Structure (SMILES): CC(=O)Nc1ncnc2c1ncn2[C@@H]1O[C@H](CNS(=O)(=O)c2ccc3ccccc3c2)[C@@H](OC(C)=O)[C@H]1OC(C)=O
- CC50 (A549 [1]): > 100 µM

Structure (SMILES): Nc1ncnc2c1ncn2[C@@H]1O[C@H](C[C@@H](N)CC[C@H](N)C(=O)O)[C@@H](O)[C@H]1O [SINEFUNGIN]
- viability at 50 µM (A549 [2]): > 95%

Structure (SMILES): Nc1ncnc2c1ncn2[C@@H]1O[C@H](CNS(=O)(=O)c2ccc3nc(Cl)ccc3c2)[C@@H](O)[C@H]1O
- viability at 50 µM (A549 [2]): > 95%

Structure (SMILES): Nc1ncnc2c1ncn2[C@@H]1O[C@H](CNC(=O)c2ccc3ccccc3c2)[C@@H](O)[C@H]1O
- viability at 50 µM (A549 [2]): > 95%

Structure (SMILES): Nc1ncnc2c1ncn2[C@@H]1O[C@H](CNCc2ccc3ccccc3c2)[C@@H](O)[C@H]1O
- viability at 50 µM (A549 [2]): > 95%

Structure (SMILES): O=c1ccc2ccc(O)cc2o1 [UMBELLIFERONE]
- t1/2 [9]: 0.013 h

Structure (SMILES): CC(=O)O[C@@H]1[C@H](OC(C)=O)[C@@H](CNS(=O)(=O)c2ccc3ccccc3c2)O[C@H]1c1ccc2c(N)ncnn12
- CC50 (A549 [1]): 63 µM

— ChEMBL document CHEMBL5143750, “Bisubstrate Inhibitors of Severe Acute Respiratory Syndrome Coronavirus-2 Nsp14 Methyltransferase” (ACS Med Chem Lett, 2022)
